Measurements collected from several papers.
Lines come from different studies, so protocols differ.
Target: Serine/threonine-protein kinase PAK 5 (PAK5, Homo sapiens, UniProt Q9P286)

SMILES	test	setting	measurement	value
O=C(O)[C@H]1[C@H](Cn2nnc3ccccc3c2=O)CC[C@@H]1C(=O)c1ccc(OCCC2CCOCC2)cc1	cell-free assay, competition with immobilised ligand	1 µM	remaining binding	98%
Nc1nc(Nc2ccc(S(N)(=O)=O)cc2)nn1C(=O)c1c(F)cccc1F	cell-free assay	0.5 µM	remaining signal	85.4%
Nc1c(C(=O)NCc2ccc(C(=O)NCCCC3CCCCC3)cc2)cnn1-c1ccccc1	cell-free assay, competition with immobilised ligand	0.1 µM	remaining binding	100%
Cc1ccc(NC(=O)c2ccc(C)c(C(F)(F)F)c2)cc1C#Cc1nn(C2CCC(O)CC2)c2ncnc(N)c12 (centres unmarked)	cell-free assay	10 µM	remaining signal	89%
CN(C)C(=O)Cn1cc(-c2nc(C3(c4ccc(-c5cnc(N)nc5)cc4)CC3)no2)cn1	cell-free assay, competition with immobilised ligand	1 µM	remaining binding	88%
FC(F)c1nc2ccccc2n1-c1nc(N2CCOCC2)nc(N2CCOCC2)n1	enzyme activity, inhibitor	10 µM	remaining activity	84%
C[C@@H]1CN(c2cc(-c3nn(C)c4ccc(OC5(C)CC5)cc34)ncn2)C[C@H](C)O1	cell-free assay, competition with immobilised ligand	1 µM	remaining binding	84%
CNC(=O)c1cc(Oc2ccc(NC(=O)Nc3ccc(Cl)c(C(F)(F)F)c3)cc2)ccn1	enzyme activity, inhibitor	0.3 µM	inhibition	-18%
CC(C)(C)C(=O)c1sc(NC2CCCCC2)nc1N	enzyme activity, inhibitor	10 µM	remaining activity	110%
Cc1nccc(COC(=O)N2C[C@@H]3[C@@H](CNC(=O)c4ccc5[nH]nnc5c4)[C@@H]3C2)n1	cell-free assay, competition with immobilised ligand	1 µM	remaining binding	92%
Nc1ncnc2occ(-c3ccc(NC(=O)Nc4cc(C(F)(F)F)ccc4F)cc3)c12	cell-free assay, inhibitor	20 µM	remaining signal	60%
Cc1cnc(NC2CCOCC2)nc1-n1cnc(C(=O)NC(CN)c2cc(F)cc(Cl)c2)c1 (centres unmarked)	enzyme activity, inhibitor, radiometric	1 µM	remaining activity	83%
CCCS(=O)(=O)Nc1ccc(F)c(C(=O)c2c[nH]c3ncc(-c4ccc(Cl)cc4)cc23)c1F	enzyme activity, inhibitor	1 µM	inhibition	< 10%
O=C(Nc1cnn(-c2csc(C(=O)NC3COC3)c2)c1)Nc1c(F)cccc1Cl	enzyme activity, inhibitor	5 µM	remaining activity	92.9%
Cc1noc([C@H]2C[C@@H](c3ccc(C(F)(F)F)cc3)CN(C(=O)N3CCS(=O)(=O)C3)C2)n1	cell-free assay, competition with immobilised ligand	1 µM	remaining binding	100%
FC(F)(F)Oc1cccc(-c2cnc3ccc(-c4ccncc4)nn23)c1	enzyme activity, inhibitor, radiometric	1 µM	activity vs control	72%
COc1cc2ncnc(Nc3ccc(Oc4ccccc4)cc3C)c2cc1OC	enzyme activity, inhibitor	1 µM	inhibition	1%
Cc1c[nH]c2nccc(Oc3c(F)cc(Nc4cc(Cl)nc(N)n4)cc3F)c12	cell-free assay, competition with immobilised ligand	0.1 µM	remaining binding	92%
CCN(CC)CCNC(=O)c1c(C)[nH]c(/C=C2\C(=O)Nc3ccc(F)cc32)c1C	enzyme activity, inhibitor	0.3 µM	inhibition	-4%
CCOc1cc(-c2nncn2C)ccc1Nc1ncc2cc(C)nc(NCC(C)(C)C)c2n1	enzyme activity, inhibitor, FRET	1 µM	inhibition	< 15%
CCCOc1ccc(OC)c(F)c1C(=O)c1ccc(C(=O)N[C@@H]2CNC[C@H]2NC(=O)c2ccc3[nH]ncc3c2)cc1	enzyme activity, inhibitor	10 µM	remaining activity	85%
CS(=O)(=O)CCNCc1ccc(-c2ccc3ncnc(Nc4ccc(OCc5cccc(F)c5)c(Cl)c4)c3c2)o1	cell-free assay	0.5 µM	remaining signal	98.5%
COCCOc1nc(-c2ccc(Cl)nc2)nc2c1CN(C(=O)c1ncn3ccccc13)CC2	cell-free assay, competition with immobilised ligand	0.1 µM	remaining binding	100%
CN1CC(Oc2cnc(C#N)cc2-c2ccn3nc(NC(=O)C4CC4)cc3c2)C1	enzyme activity, inhibitor	1 µM	inhibition	3%
Cc1ccc(C(=O)NCc2ccsc2)cc1C#Cc1cn(C(C)C)c2ncnc(N)c12	enzyme activity, inhibitor	1 µM	activity vs control	105%
CC(C)(C)c1nc(-c2cccc(NS(=O)(=O)c3c(F)cccc3F)c2F)c(-c2ccnc(N)n2)s1	enzyme activity, inhibitor, radiometric	1 µM	remaining activity	78%
C[C@H]1CCN(c2nccc(-c3cnn4ncccc34)n2)C1	binding	1 µM	remaining binding	100%
Oc1cccc(-c2nc(N3CCOCC3)c3oc4ncccc4c3n2)c1	enzyme activity, inhibitor	10 µM	remaining activity	112%
N#CCCc1ccc2c(c1)-c1[nH]c3ccc([N+](=O)[O-])cc3c1CC(=O)N2	cell-free assay	0.5 µM	remaining signal	60.3%
